Values after ≈ are worked out from the molar mass of the structure shown.

What is called GI50 is the concentration at which growth is held to half of that of the control.

Holding throughout (assay type): functional
The test system of one test is NCI-H460. Nature of the test: Growth inhibition of human NCI-H460 cells after 48 hrs by SRB assay. Particulars: NCI-H460, 48 h. In a few lines: (§1)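 Cells in RPMI1640 with 5% fetal bovine serum were seeded in 96-well plates and incubated 24 h before serial dilutions of compound were added. After 48 h, plates were TCA-fixed, stained with sulforhodamine B and read on a microplate reader. Five serial dilutions were tested, with optical density in duplicate per end point. GI50 was calculated from optical density as the concentration halving net protein increase.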

The subject of a further test is SF-268. Nature of the test: Growth inhibition of human SF268 cells after 48 hrs by SRB assay. Particulars: SF-268, 48 h. In a few lines: as §1
(In general: Sulforhodamine B stains cellular protein and so reports cell mass.)

A further test relates to KM-20L2. Nature of the test: Growth inhibition of human KM20L2 cells after 48 hrs by SRB assay. As to conditions: KM-20L2, 48 h. In a few lines: as §1
Another test relates to DU-145. Nature of the test: Growth inhibition of human DU145 cells after 48 hrs by SRB assay. Particulars: DU-145, 48 h. The essentials:
as §1

The next test has as its system MCF7. Nature of the test: Growth inhibition of human MCF7 cells after 48 hrs by SRB assay. Particulars: MCF7, 48 h. In a few lines: as §1
The subject of another test is BXPC-3. Nature of the test: Growth inhibition of human BxPC3 cells after 48 hrs by SRB assay. As to conditions: BXPC-3, 48 h. The essentials: as §1

As to `CC[C@H](C)[C@@H]([C@@H](CC(=O)N1CCC[C@H]1[C@H](OC)[C@@H](C)C(=O)NCCN1C(=O)[C@]23CCC(C)(C)C1[C@@H]2[C@H]1CC[C@@H]2[C@@]4(C)CC[C@H](O)C(C)(C)[C@@H]4CC[C@@]2(C)[C@]1(C)CC3)OC)N(C)C(=O)[C@@H](NC(=O)[C@H](C(C)C)N(C)C)C(C)C`, the GI50 amounted to 0.6 mg/L (≈ 0.556 µM) with NCI-H460; 0.09 mg/L (≈ 0.0834 µM) in the test with SF-268; 0.22 mg/L (≈ 0.204 µM) in the test on KM-20L2; 0.06 mg/L (≈ 0.0556 µM) in the test with DU-145; 0.21 mg/L (≈ 0.195 µM) in the test on MCF7; 0.31 mg/L (≈ 0.287 µM) in the test with BXPC-3.

As to `C=C(C)[C@@H]1CC[C@]2(CNC(=O)[C@H](C)[C@@H](OC)[C@@H]3CCCN3C(=O)C[C@@H](OC)[C@H]([C@@H](C)CC)N(C)C(=O)[C@@H](NC(=O)[C@H](C(C)C)N(C)C)C(C)C)CC[C@]3(C)[C@H](CC[C@@H]4[C@@]5(C)CC[C@H](O)C(C)(C)[C@@H]5CC[C@]43C)[C@@H]12`, the GI50 is over 1 mg/L in the test with NCI-H460; 0.3 mg/L (≈ 0.293 µM) with SF-268; 0.31 mg/L (≈ 0.303 µM) in the test with KM-20L2; 0.4 mg/L (≈ 0.391 µM) in the test with DU-145; 0.4 mg/L (≈ 0.391 µM) in the test on MCF7; 0.6 mg/L (≈ 0.587 µM) in the test with BXPC-3.

As to `C=C(C)[C@@H]1CC[C@]2(/C=N/O)CC[C@]3(C)[C@H](CC[C@@H]4[C@@]5(C)CC[C@H](OC(C)=O)C(C)(C)[C@@H]5CC[C@]43C)[C@@H]12`, the GI50 in the test with NCI-H460 was 4.1 mg/L (≈ 8.24 µM); with SF-268, 13.2 mg/L (≈ 26.5 µM); with KM-20L2, 5.1 mg/L (≈ 10.2 µM); in the test on DU-145, over 10 mg/L; in the test on MCF7, 4.5 mg/L (≈ 9.04 µM); in the test with BXPC-3 it was 15.5 mg/L (≈ 31.1 µM).
